Assay results taken from ChEMBL document CHEMBL3580530, “Allotides: Proline-Rich Cystine Knot α-Amylase Inhibitors from Allamanda cathartica” (J Nat Prod, 2015).
Calls of active or inactive are those of the source. The calls are words filed in the database; no cut-off is given here. Where a SMILES comes first, the peptide text is derived from it. Bridges are numbered along the chain shown (N, C = ends).

Key:
[1] = Thermal stability assessed as compound degradation at 100 degC incubated for 1 hr; type: physicochemical
Summary of the method: (§1)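 Peptide heated at 100 °C for 1 h. Intact peptide monitored by UPLC and MS.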

[2] = Thermal stability assessed as compound degradation in presence of chymotrypsin at 37 degC incubated for 4 hrs; type: ADME; conditions: isolated protein
Summary of the method: (§2)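 Peptide incubated with chymotrypsin at 37 °C for 4 h. Intact peptide monitored by UPLC and MS.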

[3] = target: T1, Pancreatic alpha-amylase (Sus scrofa) (UniProt P00690); assay: Inhibition of porcine pancreas alpha-amylase pre-incubated for 20 mins at 37 degC by bernfeld method
T1 sequence (whole entry): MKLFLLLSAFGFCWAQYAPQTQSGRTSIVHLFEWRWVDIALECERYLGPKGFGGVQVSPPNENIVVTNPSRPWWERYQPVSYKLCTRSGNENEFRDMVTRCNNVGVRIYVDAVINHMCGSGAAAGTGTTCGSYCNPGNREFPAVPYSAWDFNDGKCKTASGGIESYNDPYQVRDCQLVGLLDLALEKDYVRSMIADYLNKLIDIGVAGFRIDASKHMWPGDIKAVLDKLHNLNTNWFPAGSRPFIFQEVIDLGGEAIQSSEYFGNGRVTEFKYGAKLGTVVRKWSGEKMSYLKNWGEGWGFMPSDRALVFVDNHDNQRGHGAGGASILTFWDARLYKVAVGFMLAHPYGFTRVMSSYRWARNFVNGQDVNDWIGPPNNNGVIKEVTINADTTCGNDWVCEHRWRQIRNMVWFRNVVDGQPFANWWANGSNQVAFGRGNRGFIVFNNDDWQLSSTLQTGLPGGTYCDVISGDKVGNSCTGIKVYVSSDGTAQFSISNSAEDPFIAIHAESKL
Summary of the method: (§3)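 Bernfeld method. Peptide preincubated with α-amylase for 20 min at 37 °C. Hydrolysis started with 1% starch, run 5 min, then stopped with dinitrosalicylic acid color reagent. Absorbance read at 540 nm, with untreated enzyme set as 100%. Enzyme sources: T. molitor larval extract, human saliva, porcine pancreas, A. oryzae.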

Aspergillus oryzae = assay: Inhibition of Aspergillus oryzae alpha-amylase pre-incubated for 20 mins at 37 degC by bernfeld method; summary of the method: as §3
[4] = Thermal stability assessed as compound remaining in presence of chymotrypsin at 37 degC incubated for 4 hrs by UPLC and MS method; type: ADME; conditions: read-out: Stability; summary of the method: as §2
[5] = Toxicity against human HuH7 cells assessed as effect on cell viability up to 100 uM by Presto blue reagent based assay; conditions: huh-7
[6] = Thermal stability assessed as compound remaining at 100 degC incubated for 1 hr by UPLC and MS method; type: physicochemical; conditions: read-out: Stability; summary of the method: as §1
[7] = Toxicity against human O type erythrocytes cells assessed as induction of hemolysis up to 100 uM; type: cell-based; conditions: erythrocyte
Summary of the method: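 Hemolysis tested on human type O erythrocytes at up to 100 μM. Cliotide T4 used as the hemolytic positive control. Absorbance read on a microplate reader.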

[8] = Thermal stability assessed as compound hydrolysis using filly reduced form of compound in presence of chymotrypsin at 37 degC incubated for 4 hrs by UPLC and MS method; type: ADME; conditions: isolated protein
Summary of the method: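 Incubated with chymotrypsin at 37 °C for 4 h, then analysed by UPLC and MS.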

Vero = assay: Toxicity against African green monkey Vero cells assessed as effect on cell viability up to 100 uM by Presto blue reagent based assay; conditions: chlorocebus sabaeus
Alpha-amylase = Alpha-amylase (Tenebrio molitor, UniProt P56634); assay: (§4) Inhibition of Tenebrio molitor alpha-amylase pre-incubated for 20 mins at 37 degC by bernfeld method; summary of the method: as §3
Alpha-amylase, sequence (P56634 whole entry): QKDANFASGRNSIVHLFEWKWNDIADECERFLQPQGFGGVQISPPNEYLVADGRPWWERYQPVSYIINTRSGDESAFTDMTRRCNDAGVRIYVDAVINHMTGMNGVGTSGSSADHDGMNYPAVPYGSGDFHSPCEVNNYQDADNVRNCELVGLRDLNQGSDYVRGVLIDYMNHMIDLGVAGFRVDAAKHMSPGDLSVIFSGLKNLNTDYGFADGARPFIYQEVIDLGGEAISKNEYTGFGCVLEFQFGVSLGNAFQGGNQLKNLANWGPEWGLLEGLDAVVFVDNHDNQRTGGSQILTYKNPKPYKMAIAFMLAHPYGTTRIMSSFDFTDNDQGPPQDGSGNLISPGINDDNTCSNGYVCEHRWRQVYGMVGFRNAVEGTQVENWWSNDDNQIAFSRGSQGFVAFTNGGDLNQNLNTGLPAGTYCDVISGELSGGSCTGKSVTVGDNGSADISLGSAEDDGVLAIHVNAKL

[9] = target: Alpha-amylase (Tenebrio molitor) (UniProt P56634); assay: as §4; summary of the method: as §3
Alpha-amylase (Tenebrio molitor), sequence (P56634 whole entry, the tested form may be a part): as the sequence (P56634 whole entry) above

Escherichia coli = assay: Antibacterial activity against Escherichia coli up to 100 uM by radial diffusion assay; type: functional, organism-based
Summary of the method: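 Radial diffusion assay against E. coli, peptide tested up to 100 μM. Positive control: D4R, a broad-spectrum antimicrobial peptide dendrimer made in-house.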

[10] = target: T2, Alpha-amylase 1A (Homo sapiens) (UniProt P0DUB6); assay: Inhibition of alpha-amylase in human saliva pre-incubated for 20 mins at 37 degC by bernfeld method; summary of the method: as §3
T2 sequence (whole entry): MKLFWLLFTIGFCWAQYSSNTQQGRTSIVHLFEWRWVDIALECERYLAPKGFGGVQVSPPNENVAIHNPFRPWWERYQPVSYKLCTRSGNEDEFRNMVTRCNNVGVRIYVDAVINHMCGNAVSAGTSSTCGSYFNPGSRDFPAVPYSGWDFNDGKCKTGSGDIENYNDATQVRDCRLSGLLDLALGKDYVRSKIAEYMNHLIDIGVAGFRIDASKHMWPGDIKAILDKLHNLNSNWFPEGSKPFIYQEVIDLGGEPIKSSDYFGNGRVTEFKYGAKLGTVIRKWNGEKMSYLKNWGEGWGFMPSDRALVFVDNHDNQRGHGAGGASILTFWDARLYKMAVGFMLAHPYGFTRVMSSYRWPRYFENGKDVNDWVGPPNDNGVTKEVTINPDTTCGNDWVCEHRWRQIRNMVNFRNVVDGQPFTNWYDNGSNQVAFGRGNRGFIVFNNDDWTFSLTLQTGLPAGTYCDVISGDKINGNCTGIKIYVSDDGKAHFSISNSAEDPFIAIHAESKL

[11] = Toxicity against BHK cells assessed as effect on cell viability up to 100 uM by Presto blue reagent based assay; set-up: species or system Mesocricetus auratus; conditions: hamster

| Compound | Stability [1] | Stability [2] | inhibition [3] | inhibition (Aspergillus oryzae) | remaining at 4 h [4] | Activity [5] | remaining at 1 h [6] | Activity [7] | Stability [8] | Activity (Vero) | IC50 (Alpha-amylase) | inhibition [9] | Activity (Escherichia coli) | inhibition [10] | Activity [11] |
| --- | --- | --- | --- | --- | --- | --- | --- | --- | --- | --- | --- | --- | --- | --- | --- |
| CC[C@H](C)[C@@H]1NC(=O)CNC(=O)CNC(=O)[C@H]([C@@H](C)CC)NC(=O)[C@H](C(C)C)NC(=O)[C@@H]2CCCN2C(=O)[C@H](CCC(N)=O)NC(=O)[C@H]([C@@H](C)O)NC(=O)[C@@H]2CSSC[C@@H]3NC(=O)[C@H](Cc4ccc(O)cc4)NC(=O)[C@H](CCC(=O)O)NC(=O)CNC(=O)[C@H](CCCCN)NC(=O)[C@H](CCC(N)=O)NC(=O)[C@H](C)NC(=O)[C@@H](N)CSSC[C@H](NC(=O)[C@H](CSSC[C@@H](C(=O)N[C@@H](C)C(=O)O)NC1=O)NC(=O)[C@H](CCC(N)=O)NC(=O)[C@H](CC(C)C)NC(=O)[C@H](Cc1ccc(O)cc1)NC(=O)[C@H](C(C)C)NC(=O)[C@H](CO)NC3=O)C(=O)N[C@@H](CC(=O)O)C(=O)N1CCC[C@H]1C(=O)N[C@@H](Cc1ccc(O)cc1)C(=O)N[C@@H](Cc1cnc[nH]1)C(=O)N2 | Stable | Stable | – | – | – | – | – | – | – | – | – | – | – | – | – |
| CC[C@H](C)[C@@H]1NC(=O)CNC(=O)[C@H](CC(=O)O)NC(=O)[C@@H]2CSSC[C@@H]3NC(=O)[C@H](CC(C)C)NC(=O)[C@H](Cc4c[nH]c5ccccc45)NC(=O)[C@@H]4CCCN4C(=O)[C@H](CC(=O)O)NC(=O)[C@H](CSSC[C@H](N)C(=O)N[C@@H]([C@@H](C)CC)C(=O)N[C@@H](C)C(=O)N[C@@H](Cc4cnc[nH]4)C(=O)N[C@@H](Cc4ccc(O)cc4)C(=O)NCC(=O)N[C@@H](CCCCN)C(=O)N2)NC(=O)[C@H](CSSC[C@@H](C(=O)N[C@@H](CC(C)C)C(=O)O)NC(=O)[C@H](Cc2ccccc2)NC(=O)CNC(=O)[C@H]([C@@H](C)CC)NC(=O)[C@H]([C@@H](C)CC)NC(=O)[C@@H]2CCCN2C(=O)[C@@H]2CCCN2C(=O)[C@H]([C@@H](C)O)NC3=O)NC(=O)[C@H](CCC(N)=O)NC(=O)[C@H](CC(N)=O)NC(=O)[C@H]([C@@H](C)CC)NC1=O (H-CIAHYGKCDGIINQCCDPWLCTPPIIGFCL-OH; disulfide 1-16, 8-21, 15-29) | Stable | Stable | inactive | inactive | > 90% | Non-toxic | > 90% | Non-toxic | Unstable | Non-toxic | 2.6 µM | Dose-dependent effect | inactive | inactive | Non-toxic |
| CC[C@H](C)[C@@H]1NC(=O)CNC(=O)CNC(=O)[C@H]([C@@H](C)CC)NC(=O)[C@H](C(C)C)NC(=O)[C@@H]2CCCN2C(=O)[C@H](CCC(N)=O)NC(=O)[C@H]([C@@H](C)O)NC(=O)[C@@H]2CSSC[C@@H]3NC(=O)[C@H](Cc4ccc(O)cc4)NC(=O)[C@H](CCC(=O)O)NC(=O)CNC(=O)[C@H](CCCCN)NC(=O)[C@H](CCC(N)=O)NC(=O)[C@H](C)NC(=O)[C@@H](N)CSSC[C@H](NC(=O)[C@H](CSSC[C@H](C(=O)N[C@@H](C)C(=O)O)NC1=O)NC(=O)[C@H](CCC(N)=O)NC(=O)[C@H](CC(C)C)NC(=O)[C@H](Cc1ccc(O)cc1)NC(=O)[C@H](C(C)C)NC(=O)[C@H](CO)NC3=O)C(=O)N[C@@H](CC(=O)O)C(=O)N1CCC[C@H]1C(=O)N[C@@H](Cc1ccc(O)cc1)C(=O)N[C@@H](Cc1cnc[nH]1)C(=O)N2 | – | – | inactive | inactive | – | – | – | – | – | – | – | inactive | – | inactive | – |
